In brackets after ≈: the same amount, converted by molar mass.
Tests used:
[1] = molecular target: T1, Cytochrome P450 11B2, mitochondrial (Rattus norvegicus, UniProt P30099); assay: Inhibition of recombinant rat CYP11B2 using 11-deoxycorticosterone as substrate after 2 hrs by scintillation proximity assay
T1 sequence (P30099 whole entry): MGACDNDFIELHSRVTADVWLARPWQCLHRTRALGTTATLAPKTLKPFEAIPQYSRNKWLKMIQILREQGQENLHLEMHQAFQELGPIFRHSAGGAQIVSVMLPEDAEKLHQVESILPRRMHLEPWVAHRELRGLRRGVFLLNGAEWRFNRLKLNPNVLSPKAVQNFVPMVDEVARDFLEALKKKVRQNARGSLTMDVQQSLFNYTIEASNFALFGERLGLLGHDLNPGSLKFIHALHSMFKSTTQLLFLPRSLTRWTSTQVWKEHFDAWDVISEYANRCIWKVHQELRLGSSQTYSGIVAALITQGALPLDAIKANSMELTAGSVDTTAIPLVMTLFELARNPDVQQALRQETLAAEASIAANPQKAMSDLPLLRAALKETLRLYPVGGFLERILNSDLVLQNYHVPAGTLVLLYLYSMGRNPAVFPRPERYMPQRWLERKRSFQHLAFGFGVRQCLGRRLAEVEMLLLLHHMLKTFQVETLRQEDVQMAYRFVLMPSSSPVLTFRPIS

[2] = species on record: Macaca fascicularis; assay: Selectivity ratio of IC50 for cynomolgus monkey CYP11B1 to IC50 for cynomolgus monkey CYP11B2
In short: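 Adrenal homogenates from cynomolgus monkey (Macaca fascicularis) served as the enzyme source, with 11-DOC as substrate. CYP11B2 activity was read as aldosterone production and CYP11B1 activity as cortisol production. The value is the CYP11B1 IC50 divided by the CYP11B2 IC50.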

[3] = Half life in human liver microsomes after 30 mins by LC/MS/MS analysis; type: ADME
[4] = Half life in rat liver microsomes after 30 mins by LC/MS/MS analysis; type: ADME
[5] = species on record: Homo sapiens; assay: Selectivity ratio of IC50 for human recombinant CYP11B1 to IC50 for human recombinant CYP11B2
[6] = molecular target: T2, Cytochrome P450 11B2, mitochondrial (Homo sapiens, UniProt P19099); assay: Inhibition of human recombinant CYP11B2 using 11-deoxycorticosterone as substrate after 2 hrs by scintillation proximity assay
T2 sequence (P19099 whole entry): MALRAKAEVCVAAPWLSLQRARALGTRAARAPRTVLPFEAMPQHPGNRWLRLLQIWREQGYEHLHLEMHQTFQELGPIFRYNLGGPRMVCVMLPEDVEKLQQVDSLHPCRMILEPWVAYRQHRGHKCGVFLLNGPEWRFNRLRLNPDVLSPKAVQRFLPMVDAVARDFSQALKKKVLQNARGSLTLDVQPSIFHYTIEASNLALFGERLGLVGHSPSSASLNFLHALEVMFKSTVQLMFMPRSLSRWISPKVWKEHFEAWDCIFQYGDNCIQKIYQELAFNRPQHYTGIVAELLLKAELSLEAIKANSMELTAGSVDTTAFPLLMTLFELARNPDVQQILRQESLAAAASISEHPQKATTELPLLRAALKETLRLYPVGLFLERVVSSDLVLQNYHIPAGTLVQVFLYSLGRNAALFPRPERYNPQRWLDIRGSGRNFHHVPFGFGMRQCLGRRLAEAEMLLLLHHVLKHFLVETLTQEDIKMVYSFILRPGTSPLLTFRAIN

[7] = molecular target: T3, CYP19 (aromatase) (Homo sapiens, UniProt P11511); assay: Inhibition of human CYP19 at 10 uM preincubated for 10 mins with NADPH followed by protein addition measured after 90 mins by fluorometric analysis
T3 sequence (P11511 whole entry): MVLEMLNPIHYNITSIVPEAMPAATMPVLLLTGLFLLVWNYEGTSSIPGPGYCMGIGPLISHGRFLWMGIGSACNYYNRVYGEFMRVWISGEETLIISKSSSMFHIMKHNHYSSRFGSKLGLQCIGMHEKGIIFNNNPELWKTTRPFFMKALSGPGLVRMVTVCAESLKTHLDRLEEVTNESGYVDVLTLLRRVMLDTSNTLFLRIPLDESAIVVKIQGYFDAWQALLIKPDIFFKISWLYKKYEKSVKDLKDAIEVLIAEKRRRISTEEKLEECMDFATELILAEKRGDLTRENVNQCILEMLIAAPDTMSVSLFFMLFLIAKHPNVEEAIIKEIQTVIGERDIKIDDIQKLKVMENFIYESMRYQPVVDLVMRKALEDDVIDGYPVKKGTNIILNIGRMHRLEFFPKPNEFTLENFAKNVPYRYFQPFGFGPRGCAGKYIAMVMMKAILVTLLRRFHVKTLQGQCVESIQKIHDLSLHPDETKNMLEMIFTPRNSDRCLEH

[8] = molecular target: T2, Cytochrome P450 11B2, mitochondrial; assay: Inhibition of CYP11B2 in human […] cells assessed as decrease in […] aldosterone secretion after 24 hrs by RIA; type: cell-based
[9] = Inhibition of CYP11B2 in cynomolgus monkey adrenal homogenates assessed as inhibition of aldosterone secretion; type: tissue-based, Macaca fascicularis
In short: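 Cynomolgus monkey adrenal homogenates, with 11-DOC as substrate; aldosterone secretion inhibition determined as IC50.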

[10] = Clearance in continuous angiotensin-2 infusion Sprague-Dawley rat model at 3 mg/kg, po and 1 mg/kg, iv; type: ADME, organism-based; settings: in vivo
[11] = AUC (0 to 24 hrs) in Sprague-Dawley rat at 1 mg/kg, po; settings: in vivo
[12] = Half life in continuous angiotensin 2 infusion Sprague-Dawley rat model at 3 mg/kg, po and 1 mg/kg, iv; type: ADME, organism-based; settings: in vivo
[13] = Equilibrium solubility of the compound in buffer at pH 6.8; type: physicochemical
In short: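 Equilibrium solubility measured in buffer at pH 6.8.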

[14] = Oral bioavailability in continuous angiotensin 2 infusion Sprague-Dawley rat model at 3 mg/kg; type: ADME, organism-based; settings: in vivo
In short: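 Male Sprague Dawley rats, 200–300 g. IV: 0.3 mg/1 mL/kg (free base) slow injection via jugular vein, n=2. Oral gavage at 1 mg/5 mL/kg or 3 mg/5 mL/kg in solution, n=3. Jugular catheter blood at 5 min (iv only), 0.25–8 h into EDTA; plasma after protein precipitation with acetonitrile containing internal standard, HPLC-MS; noncompartmental parameters.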

[15] = molecular target: T4, Amine oxidase [flavin-containing] A (Homo sapiens, UniProt P21397); assay: Inhibition of MAO-A (unknown origin)
T4 sequence (P21397 whole entry): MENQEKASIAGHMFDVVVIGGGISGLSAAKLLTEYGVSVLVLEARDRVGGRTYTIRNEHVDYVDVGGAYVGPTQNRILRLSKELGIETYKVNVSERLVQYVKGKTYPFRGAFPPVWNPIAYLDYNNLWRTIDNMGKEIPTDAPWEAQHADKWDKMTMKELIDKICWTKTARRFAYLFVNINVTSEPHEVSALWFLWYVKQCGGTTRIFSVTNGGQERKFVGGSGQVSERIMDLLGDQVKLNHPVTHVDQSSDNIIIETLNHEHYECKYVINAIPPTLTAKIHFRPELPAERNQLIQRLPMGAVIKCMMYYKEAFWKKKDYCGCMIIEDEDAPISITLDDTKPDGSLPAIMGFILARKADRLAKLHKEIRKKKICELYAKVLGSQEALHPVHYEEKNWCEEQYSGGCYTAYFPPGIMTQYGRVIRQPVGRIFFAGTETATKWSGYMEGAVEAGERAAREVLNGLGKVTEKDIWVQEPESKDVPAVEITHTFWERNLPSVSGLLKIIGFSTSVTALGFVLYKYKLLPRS

Structure (SMILES) | IC50 [1] [nM] | Ratio IC50 [2] | half-life [3] [min] | half-life [4] [min] | Ratio IC50 [5] | IC50 [6] [nM] | inhibition at 1.5 h, 10 µM [7] [%] | IC50 [8] [nM] | IC50 [9] [nM] | clearance [10] [mL/min/kg] | AUC(0-t) at 24 h [11] [µM·h] | half-life [12] [min] | solubility thermodynamic [13] [µM] | bioavailability [14] [%] | inhibition (INH) ([15]; human) | IC50 [15] [nM]
CCS(=O)(=O)NCc1cncc(-c2cc3cnc(Cl)cc3n2C)c1 | – | – | – | – | 21 | 22 | – | 169 | – | – | – | – | – | – | – | –
CCS(=O)(=O)NCc1cncc(-c2cc3ccc(Cl)nc3n2C)c1 | – | 99 | 21 | 40 | 86 | 1.1 | 11 | 7 | 6 | 68 | 0.75 | 24 | 450 (≈ 164 µg/mL) | 100 | – | –
CCS(=O)(=O)Nc1cncc(-c2c(C#N)c3ccc(Cl)cc3n2C)c1 | 53100 | 636 | > 400 | 176 | 43 | 11 | 15 | 13 | – | – | – | – | – | – | Not Active | –
CCS(=O)(=O)Nc1cncc(-c2c(C#N)c3ccccc3n2C)c1 | – | – | – | – | – | – | – | 380 | – | – | – | – | – | – | – | –
CN(C)S(=O)(=O)Oc1cncc(-c2c(C#N)c3ccccc3n2C)c1 | 2000 | – | 3 | 1 | 103 | 2 | 27 | 39 | – | – | – | – | – | – | – | > 10000

Continued, values first:

IC50 [1] [nM] | Ratio IC50 [2] | half-life [3] [min] | half-life [4] [min] | Ratio IC50 [5] | IC50 [6] [nM] | inhibition at 1.5 h, 10 µM [7] [%] | IC50 [8] [nM] | IC50 [9] [nM] | clearance [10] [mL/min/kg] | AUC(0-t) at 24 h [11] [µM·h] | half-life [12] [min] | solubility thermodynamic [13] [µM] | bioavailability [14] [%] | inhibition (INH) ([15]; human) | IC50 [15] [nM] | Structure (SMILES)
10900 | 396 | 10 | 30 | 56 | 11 | 58 | 90 | 9 | – | – | – | – | – | – | – | Cn1c(-c2cccnc2)c(C#N)c2ccccc21
– | – | 12 | 5 | 38 | 1.4 | 91 | 9 | – | – | – | – | – | – | – | – | Cc1c(-c2cccnc2)n(C)c2ccccc12
3900 | – | – | – | 27 | 3 | 94 | 21 | – | – | – | – | – | – | – | – | Cc1c(-c2cccnc2)[nH]c2ccccc12
8000 | – | 259 | 47 | 43 | 2.5 | 47 | 4 | – | – | – | – | – | – | – | 210 | Cn1c(-c2cccnc2)c(C#N)c2ccc(Cl)cc21

Source: ChEMBL document CHEMBL3745671, “Discovery of N-[5-(6-Chloro-3-cyano-1-methyl-1H-indol-2-yl)-pyridin-3-ylmethyl]-ethanesulfonamide, a Cortisol-Sparing CYP11B2 Inhibitor that Lowers Aldosterone in Human Subjects” (J Med Chem, 2015)
